In ChEMBL document CHEMBL3526049 (Drug Metab Dispos, 2012):

Assays:
Details in all cases: in vivo
Rattus norvegicus [1] = experiment: AUC (infinity) in wild-type Sprague-Dawley rat treated with loperamide at 10 mg/kg, po by LC-MS/MS analysis; format: ADME, organism-based, Plasma; parameters: time infinity, dose 10 mg/kg, route oral
How it was run: (§1)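 Male Sprague-Dawley rats (knockout or wild type matched for age and weight), femoral artery and vein cannulated, at least 2 days recovery. Crossover design: IV bolus 1 mg/kg on day 0 (saline with 0.2 M equivalents HCl), oral gavage 10 mg/kg on day 3 (water with 0.2 M equivalents HCl). Arterial plasma sampled to 24 h (Mdr1a oral arm to 4 h). Analysed by LC-MS/MS and noncompartmental analysis.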

Rattus norvegicus [2] = experiment: AUC (infinity) in BCRP knockout Sprague-Dawley rat treated with loperamide at 10 mg/kg, po by LC-MS/MS analysis; format: ADME, organism-based, Plasma; parameters: time infinity, dose 10 mg/kg, route oral; how it was run: as §1
Rattus norvegicus [3] = experiment: AUC (infinity) in MRP2 knockout Sprague-Dawley rat treated with loperamide at 10 mg/kg, po by LC-MS/MS analysis; format: ADME, organism-based, Plasma; parameters: time infinity, dose 10 mg/kg, route oral; how it was run: as §1
Rattus norvegicus [4] = experiment: Cmax in wild-type Sprague-Dawley rat treated with loperamide at 10 mg/kg, po by LC-MS/MS analysis; format: ADME, organism-based; parameters: dose 10 mg/kg, route oral; how it was run: as §1
Rattus norvegicus [5] = experiment: Cmax in MDR1A knockout Sprague-Dawley rat treated with loperamide at 10 mg/kg, po by LC-MS/MS analysis; format: ADME, organism-based; parameters: dose 10 mg/kg, route oral; how it was run: as §1
Rattus norvegicus [6] = experiment: Cmax in BCRP knockout Sprague-Dawley rat treated with loperamide at 10 mg/kg, po by LC-MS/MS analysis; format: ADME, organism-based; parameters: dose 10 mg/kg, route oral; how it was run: as §1
Rattus norvegicus [7] = experiment: Cmax in MRP2 knockout Sprague-Dawley rat treated with loperamide at 10 mg/kg, po by LC-MS/MS analysis; format: ADME, organism-based; parameters: dose 10 mg/kg, route oral; how it was run: as §1
Rattus norvegicus [8] = experiment: Ratio of AUC (0 to 4 hrs) for metabolite to AUC (0 to 4 hrs) for parent compound in wild-type Sprague-Dawley rat at 10 mg/kg, po by LC-MS/MS analysis; format: ADME, organism-based; parameters: dose 10 mg/kg, route oral
Rattus norvegicus [9] = experiment: Ratio of AUC (0 to 4 hrs) for metabolite to AUC (0 to 4 hrs) for parent compound in MDR1A knockout Sprague-Dawley rat at 10 mg/kg, po by LC-MS/MS analysis; format: ADME, organism-based; parameters: dose 10 mg/kg, route oral
Rattus norvegicus [10] = experiment: Ratio of AUC (0 to 4 hrs) for metabolite to AUC (0 to 4 hrs) for parent compound in BCRP knockout Sprague-Dawley rat at 10 mg/kg, po by LC-MS/MS analysis; format: ADME, organism-based; parameters: dose 10 mg/kg, route oral
Rattus norvegicus [11] = experiment: Ratio of AUC (0 to 4 hrs) for metabolite to AUC (0 to 4 hrs) for parent compound in MRP2 knockout Sprague-Dawley rat at 10 mg/kg, po by LC-MS/MS analysis; format: ADME, organism-based; parameters: dose 10 mg/kg, route oral
Rattus norvegicus [12] = experiment: AUC (0 to 4 hrs) in MDR1A knockout Sprague-Dawley rat treated with loperamide at 10 mg/kg, po by LC-MS/MS analysis; format: ADME, organism-based, Plasma; parameters: time < 4 hr, dose 10 mg/kg, route oral
Rattus norvegicus [13] = experiment: AUC (0 to 4 hrs) in wild-type Sprague-Dawley rat treated with loperamide at 10 mg/kg, po by LC-MS/MS analysis; format: ADME, organism-based, Plasma; parameters: time < 4 hr, dose 10 mg/kg, route oral

## CNC(=O)C(CCN1CCC(O)(c2ccc(Cl)cc2)CC1)(c1ccccc1)c1ccccc1
Rattus norvegicus [1]
  AUC: 1875 ng.Eq.hr/ml
Rattus norvegicus [2]
  AUC: 3256 ng.Eq.hr/ml
Rattus norvegicus [3]
  AUC: 3658 ng.Eq/ml
Rattus norvegicus [4]
  Cmax: 158 ng.Eq/ml
Rattus norvegicus [5]
  Cmax: 193 ng.Eq/ml
Rattus norvegicus [6]
  Cmax: 150 ng.Eq/ml
Rattus norvegicus [7]
  Cmax: 109 ng.Eq/ml
Rattus norvegicus [8]
  Ratio AUC: 2.3
Rattus norvegicus [9]
  Ratio AUC: 1
Rattus norvegicus [10]
  Ratio AUC: 3.3
Rattus norvegicus [11]
  Ratio AUC: 3.5
Rattus norvegicus [12]
  AUC: 635 ng.Eq.hr/ml
Rattus norvegicus [13]
  AUC: 427 ng.Eq.hr/ml
